Source: PubChem (The Scripps Research Institute Molecular Screening Center)
TCR-CD3 inh – inhibitors of human TCR-CD3 interaction, primary screen, biochemical, fluorescence, TAMRA-labeled TCR probe; inhibition, % at 9.4 µM; AID 651800, 2012; 360,000 tested, 0.37% active;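 note: recombinant mutant TCR 2C K166C tagged with TAMRA read by polarization; 0% = receptor in buffer alone and 100% = receptor with positive control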
Fam108B counter – mouse Fam108B serine hydrolase inhibitors, primary screen, counter-screen for RBBP9 inhibitor project, biochemical, fluorescence polarization | inhibition, % at 9.51 µM | recombinant Fam108B, FP-Rh probe fluorescence polarization | 300,000 tested, 0.33% active | AID 1947, 2009;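 active = inhibition above the screen mean inhibition plus 3 SD, computed separately per campaign, cut at about 18% in these data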;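 note: inhibitors lower polarization as less probe binds the enzyme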
mABHD4 FP – ABHD4 inhibitors, primary screen, biochemical, fluorescence polarization, mouse. purified mABHD4, FP-Rh probe fluorescence polarization. inhibition, % at 8.92 µM. 370,000 tested, 0.54% active;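 active = inhibition exceeding the mean over every tested compound plus 3 SD, cut at about 30% in these data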;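 note: 0% = plate median of compound wells and 100% = S159A mutant with DMSO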
Target sequence (Q8VD66 whole entry, looked up): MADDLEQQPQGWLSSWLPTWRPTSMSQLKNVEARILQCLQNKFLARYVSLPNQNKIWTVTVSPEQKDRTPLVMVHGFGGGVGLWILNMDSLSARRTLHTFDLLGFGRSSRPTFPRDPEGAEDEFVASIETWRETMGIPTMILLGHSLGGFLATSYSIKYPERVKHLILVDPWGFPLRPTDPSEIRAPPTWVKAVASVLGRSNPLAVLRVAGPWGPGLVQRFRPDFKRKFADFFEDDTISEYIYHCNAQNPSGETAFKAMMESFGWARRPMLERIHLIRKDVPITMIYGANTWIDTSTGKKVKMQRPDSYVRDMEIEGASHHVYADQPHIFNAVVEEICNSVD
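Test system: mABHD4 protein; Read-out basis: % inhibition; Incubation: 45 min + 60 min at 25 °C; Repeats: single replicate; Technique: fluorescence polarization with parallel and perpendicular emission, 525/598 nm; Compound: 8.92 µM, single dose; Benchmarks: full inhibition S159A mutant plus DMSO, zero as sample-well median.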
HTRA1 inh – HTRA1 serine protease inhibitors, primary screen, biochemical, fluorescence polarization, HTS | Q92743 | recombinant HTRA1, FP-rhodamine activity-based probe | inhibition, % at 5.96 µM | 340,000 tested, 0.5% active | AID 504803, 2011; in the data active = inhibition above about 36%;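 note: 0% = enzyme with DMSO and 100% = wells lacking enzyme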
SIAE primary – human SIAE inhibitors, primary screen, biochemical, fluorescence polarization, FP-Rh probe, 1536-well HTS | inhibition, % at 9.66 µM | Sialate O-acetylesterase (Homo sapiens), Q9HAT2 | SIAE FP-Rh probe binding | AID 1053197, 2014 | 370,000 tested, 0.69% active;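 active = inhibition above a cutoff: mean of compounds within the control limits plus 3 SD of those, cut at about 17% in these data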;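 note: 0% = plate median of compound wells and 100% = probe without SIAE protein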
PME-1 inh – PME-1 inhibitors via competitive probe labeling, primary screen, biochemical, fluorescence polarization, FP-Rh probe, HTS; Protein phosphatase methylesterase 1 (Homo sapiens), Q9Y570; recombinant PME-1; inhibition, % at 5.9 µM; 320,000 tested, 0.53% active;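 active = inhibition above the campaign mean of all compounds plus 3 SD, cut at about 26% in these data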;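 note: competitive labeling of PME-1 active site by serine hydrolase directed probe; 0% = PME-1 with DMSO and 100% = wells lacking PME-1 enzyme; inhibitors block probe labeling so polarization falls and inhibition rises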
Target sequence (Q9Y570 whole entry, looked up): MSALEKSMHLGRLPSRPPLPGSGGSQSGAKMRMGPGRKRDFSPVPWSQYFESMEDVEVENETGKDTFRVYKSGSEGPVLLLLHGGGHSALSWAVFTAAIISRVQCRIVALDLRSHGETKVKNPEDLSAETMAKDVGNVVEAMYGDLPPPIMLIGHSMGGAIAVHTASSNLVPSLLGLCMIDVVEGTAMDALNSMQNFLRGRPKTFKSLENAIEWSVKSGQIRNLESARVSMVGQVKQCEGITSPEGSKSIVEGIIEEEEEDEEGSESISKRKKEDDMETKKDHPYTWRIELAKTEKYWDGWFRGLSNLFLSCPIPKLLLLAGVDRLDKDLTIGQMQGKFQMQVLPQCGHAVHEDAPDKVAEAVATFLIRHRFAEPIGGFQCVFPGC
HTRA1 conf – HTRA1 protease inhibitors, retest, confirmation, biochemical, fluorescence polarization; 1,600 tested, 66% active; AID 540248, 2011; inhibition, % at 5.96 µM; shares compounds with HTRA1 inh; recombinant HTRA1, FP-rhodamine activity-based probe;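 active = mean inhibition over three repeats above a set limit taken from the earlier primary screen, cut at about 37% in these data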;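 note: 0% = HTRA1 with DMSO and 100% = wells lacking HTRA1; inhibitors block probe binding so polarization drops and inhibition rises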
BSA TAMRA ctr – compounds interfering with TAMRA-BSA probe, counter-screen for TCR-CD3 interaction inhibitor project, biochemical, fluorescence, TAMRA-labeled BSA; shares compounds with TCR-CD3 inh; TAMRA-labeled BSA probe fluorescence counterscreen; inhibition, % at 9.4 µM; 1,200 tested, 10% active; AID 652035, 2013; in the data active = inhibition above about 23%;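 note: 0% = buffer low control and 100% = reference high control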
TCR-CD3 inh conf – TCR-CD3 interaction inhibitors, retest, confirmation, biochemical, fluorescence, TAMRA-labeled TCR probe. shares compounds with TCR-CD3 inh. TAMRA-labeled TCR probe fluorescence binding assay. inhibition, % at 9.4 µM. 1,200 tested, 48% active. AID 652036, 2013
ABHD4 confirm – ABHD4 inhibitors, retest, confirmation, biochemical, fluorescence polarization, mouse; shares compounds with mABHD4 FP; AID 720658, 2013; purified mABHD4, FP-Rh probe fluorescence polarization; inhibition, % at 8.92 µM; 1,800 tested, 55% active;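 active = mean inhibition across replicates above the hit cutoff set in the primary screen, cut at about 30% in these data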;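 note: 0% = wild-type ABHD4 with DMSO and 100% = catalytically dead S159A mutant with DMSO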
SIAE inh conf – human SIAE inhibitors, retest, confirmation, biochemical, fluorescence polarization, FP-Rh probe, triplicate; shares compounds with SIAE primary; SIAE FP-Rh activity-based probe; inhibition, % at 9.66 µM; 2,300 tested, 13% active; AID 1117263, 2014;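 active = mean inhibition of the replicates above the hit cutoff set in the primary screen, cut at about 17% in these data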;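 note: 0% = SIAE with DMSO and probe and 100% = probe without SIAE; inhibitors lower polarization as more probe stays unbound to SIAE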
* hit, by the source's call; nt = no result given; + = active, no number. A selection: hits, their analogues and other compounds. The true share with any hit is near 1.8%. Cut-off read from the data, not from the text of the source, unless noted: active = inhibition above about 19%; inactive = the rest.

SMILES	TCR-CD3 inh	Fam108B counter	mABHD4 FP	HTRA1 inh	SIAE primary	PME-1 inh	ABHD4 confirm	others
CCN(CC)c1ccc(N=Cc2c(O)n(-c3cc(OC)ccc3OC)c(=O)[nH]c2=O)cc1	9	1	65*	46*	25*	11	4	HTRA1 conf=14;SIAE inh conf=5
COC(=O)C1=C(c2ccc(OCc3ccccc3)cc2)C[C@@H]2CC[C@H]1N2C(=O)NCc1ccc([N+](=O)[O-])cc1	3	nt	5	0	-8	nt	nt
Cc1cc(OCC(=O)O)c2c3c(c(=O)oc2c1)CCCC3	6	2	-2	4	3	2	nt
C/C(=N\NC(=O)c1ccncc1)c1c(O)n(Cc2ccccc2)c(=O)[nH]c1=O	19*	1	8	5	0	-4	nt	BSA TAMRA ctr=-7;TCR-CD3 inh conf=11
CCN1/C(=C/C=C/C2=[N+](CC)c3ccccc3C2(C)C)C(C)(C)c2ccccc21	-83	nt	+	-288	+	nt	+	SIAE inh conf=+
O=C(N/N=C/c1c(O)n(-c2ccccc2)c(=O)[nH]c1=O)c1ccncc1	4	-2	2	-1	-1	-2	nt
COC(=O)C1=C(c2ccc(OCc3ccccc3)cc2)C[C@@H]2CC[C@H]1N2C(=O)NCc1cccc(OC)c1	2	nt	31*	-37	-11	-7	35*
O=c1c2ccccc2nc(/C=C/c2ccc3c(c2)OCO3)n1-c1ccccc1	-10	-5	-8	-5	-1	6	nt
COc1cc(/C=C/c2nc3ccccc3c(=O)n2-c2ccc(O)cc2)ccc1O	3	7	39*	0	8	26	45*
Cc1nc2ccccc2c(=O)n1-c1ccc(F)cc1F	3	4	-3	-10	10	-3	nt
CCOP(=O)(OCC)C(NC(=O)c1ccccc1C)C(Cl)(Cl)Cl (configuration not stated)	-1	2	-4	6	19*	5	nt	SIAE inh conf=2
NC(=O)c1ccc(N=Cc2c(O)n(Cc3ccco3)c(=O)[nH]c2=O)cc1	21*	2	-4	-3	-2	0	nt	BSA TAMRA ctr=13;TCR-CD3 inh conf=26*
COc1cc(O)c(C(=O)O)c(-c2cc(O)c(O)cc2C)c1	11	5	37*	21	13	-2	33*
C[N+]1=C(N)NC2=C3CCCCC3ONC2C1 (configuration not stated)	nt	nt	5	nt	10	nt	nt
O=c1[nH]c(=O)n(Cc2ccco2)c(O)c1/C=N/N1CCCCCC1	-3	-1	-3	-5	1	5	nt
O=C(N/N=C/c1c(O)n(-c2ccccc2)c(=S)[nH]c1=O)c1ccccc1	27*	-4	3	nt	-11	-10	nt	BSA TAMRA ctr=-11;TCR-CD3 inh conf=7
COC(=O)C1=C(c2ccc(OCc3ccccc3)cc2)C[C@@H]2CC[C@H]1N2C(=O)NCc1ccc(C(C)(C)C)cc1	-1	nt	33*	-32	-3	nt	50*
Cc1ccc(-n2c(=S)[nH]c3ccc(C)cc3c2=O)cc1	-6	nt	46*	-2	-4	nt	33*
CC(=O)Nc1ccc(C=C2C(=O)NC(=O)NC2=O)cc1	51*	nt	9	-1	-1	nt	nt	BSA TAMRA ctr=-3;TCR-CD3 inh conf=-4
Oc1ccc(C[C@H]2NCCc3cc(O)c(O)cc32)cc1O	113*	nt	15	28	16	nt	nt	BSA TAMRA ctr=-5;TCR-CD3 inh conf=19*
O=P(Oc1ccccc1)(Oc1ccccc1)C(O)c1ccc(Cl)cc1 (configuration not stated)	3	1	32*	-8	1	47*	16
COc1cccc(NC2=NCCS2)c1	-6	nt	-2	nt	1	nt	nt
COC(=O)C1=C(c2ccc(OCc3ccccc3)cc2)C[C@@H]2CC[C@H]1N2C(=O)NCc1ccccc1	7	nt	21	-23	-5	-1	nt
Cc1ccc(OC(=O)N(C)C[C@H]2OCc3cnnn3CCCC(=O)N([C@@H](C)CO)C[C@@H]2C)cc1	4	nt	1	nt	6	nt	nt
COc1ccc(C2(c3cccc(O)c3OC)CCN(C(C)=O)CC2)cc1O	5	-3	0	-2	1	-2	nt
SMILES	TCR-CD3 inh	Fam108B counter	mABHD4 FP	HTRA1 inh	SIAE primary	PME-1 inh	ABHD4 confirm	others
Cc1cc(OC(C)C(=O)NCc2cccnc2)c2c3c(c(=O)oc2c1)CCC3 (configuration not stated)	0	2	9	-2	-1	1	nt
O=C(N/N=C/c1c(O)n(Cc2ccccc2)c(=O)[nH]c1=O)c1ccncc1	26*	-2	24	nt	4	-2	nt	BSA TAMRA ctr=-11;TCR-CD3 inh conf=9
COc1cc2c(cc1O)CC1c3c(cc(O)c(OC)c3-2)CCN1C (configuration not stated)	22*	5	24	8	11	8	nt	BSA TAMRA ctr=-1;TCR-CD3 inh conf=7
O=S(=O)(c1ccc(Cl)cc1)N1Cc2ccc(Br)cc2-n2nncc2C1	-6	nt	2	nt	2	nt	nt
C/C(=N\N1CCN(C)CC1)c1c(O)[nH]c(=O)[nH]c1=O	2	-7	11	-1	8	-3	nt
O=C(CN1C(=O)[C@@H](Cc2ccc(O)cc2)N=C(c2ccccc2)c2ccccc21)NC1CCCCC1	nt	nt	-12	nt	0	nt	nt
